From article PMC3402649 (Peptides, 2012)
Ends that are not written are not given here. * marks the point of attachment. Octanoyl = CCCCCCCC(=O)*

Tests used:
E. coli = experiment: Measurement of zeta-potential of bacteria treated with peptide; design: species or system Escherichia coli; settings: 5 and 20 μg peptide/10^5 bacterial cells, 10 mM NaPi, 20 min, 37°C
Summary of the method: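 Overnight E. coli cultures were washed in PBS and resuspended at 10^8 cells/mL in 10 mM sodium phosphate. Cells were added to phosphate buffer containing peptide to give 5 or 20 μg peptide per 10^5 cells, then incubated 20 min at 37°C. Zeta potential was read on a particle sizer/zetasizer, and the mean was computed by the Smoluchowski equation. Values are mean ± SD of three independent experiments.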

E. coli (ATCC 27325) = experiment: Agar plate-based bactericidal assay; format: cell-based, Escherichia coli
Summary of the method: (§1)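 Bacteria were grown aerobically overnight in BHI broth at 37°C, washed twice in PBS and suspended at 10^5 cells/mL in 10 mM sodium phosphate, pH 6.8. Suspensions were exposed to the test peptide over a range of concentrations for 2 h at 37°C, aerobically. For salt sensitivity, NaCl was added at 0–150 mM, with 25 μg/ml test peptide or 1 μg/ml reference peptide. Samples were diluted in PBS, plated on BHI agar overnight at 37°C and counted for CFU. Survival is expressed as a percentage of untreated; mean ± SD of three independent experiments.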

[1] = test system: P. aeruginosa (ATCC 15692); experiment: Agar plate-based bactericidal assay; format: cell-based, Pseudomonas aeruginosa
Summary of the method: as §1

E. faecalis (ATCC 29212) = experiment: Agar plate-based bactericidal assay; format: cell-based, Enterococcus faecalis; settings: range of ghrelin concentrations tested; data not shown
[2] = LL37 1 μg/ml, 10 mM NaPi pH 6.8 with NaCl 0 to 150 mM, dose-dependent
[3] = physiological NaCl concentration (150 mM) in 10 mM NaPi pH 6.8, AG 25 μg/ml

Q: How did the “effect on zeta-potential of E. coli (in words)” value (E. coli) turn out when “LL37 (LLGDFFRKSKEKIGKEFKRIVQRIKDFLRNLVPRTES; Antibacterial peptide LL-37; UniProt P49913 134-170, looked up) [reference compound]” was run?
A: The value was “increased the zeta-potential of E. coli”.

Q: What about the “effect of NaCl on bactericidal activity (in words)” value (E. coli (ATCC 27325); [2]) of the same substance?
A: The value was “attenuated”.

Q: And the “effect of NaCl on bactericidal activity (in words)” value [1, 2]?
A: Its value is “attenuated”.

Q: What does the source list for “acylated ghrelin (GSS(Octanoyl)FLSPEHQRVQQRKESKKPPAKLQPR; UniProt Q9UBU3 24-51, looked up) [AG]”?
A: effect of NaCl on bactericidal activity (in words) (E. coli (ATCC 27325); [3]): decreased; effect of NaCl on bactericidal activity (in words) [1, 3]: decreased; bactericidal effects (in words) (E. faecalis (ATCC 29212)): neither AG nor DAG showed significant bactericidal effects

Q: “desacylated ghrelin (GSSFLSPEHQRVQQRKESKKPPAKLQPR; Ghrelin-28 non-acylated; UniProt Q9UBU3 24-51, looked up) [DAG]” was tested. Which “bactericidal effects (in words)” value (E. faecalis (ATCC 29212)) did it give?
A: The value was “neither AG nor DAG showed significant bactericidal effects”.
